This note sets out measurements from the RNAGym collection of RNA variant scans (doi:10.1126/science.aae0568).

Fewer inactive variants are shown than the library holds.

The chains are these.
B1: tRNA (parent)
chain: GUUCCGUUGGCGUAAUGGUAACGCGUCUCCCUCCUAAGGAGAAGACUGCGGGUUCGAGUCCCGUACGGAACG

In this data set the parent is B1. Nature of the data set: yeast fitness relative to wild type (ratio to wild type); higher = fitter; tRNA-Arg(CCU), competitive growth, 37 C, YPD. Put shortly:
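The tRNA-Arg(CCU) gene variants were made by chemical synthesis with a 3% per-site mutation rate at 69 sites and inserted at the native genomic locus of Saccharomyces cerevisiae. After pooling, the strains were competed in YPD at 37°C for 24 hours in six parallel replicates. Gene amplicons from the start population and each end population were read by 100-nucleotide paired-end sequencing, and Darwinian fitness relative to wild type was taken from genotype frequency changes. Genotypes needed ≥ 100 starting reads, and estimates < 0.5 were set to 0.5.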
GUUCCGUUGGCGUAAUCGUAACGCGUCUCCCUCAUAAGGAGAAGACUGCGGGUUCGCGUCCCGUACGGAACG: the yeast fitness was 0.561.
In the case of GUUCCGUUGGCGUAAUCGUAACGCGUCUCCUUCCUAUGGAAAAGACUACGGGUUCGAGUCCCGUACGGAACG, the yeast fitness is not above 0.5.
As for GUUCCGUUGGCGUAAUCGUAACGCGUCUCCCUCCUAAGGAGAAGAGUGCGGGUUCGUGUCCCAUACGGAACG, the yeast fitness is not above 0.5.
With GUUCCGUUGGCGUAAUCGUAACGCGUCUCCCUCCUAAGGAGAAGAGUGCGGGUUUGAGUCCCGUACGGAACG, the yeast fitness came out at 0.571.
For GUUCCGUUGGCGUAAUCGUAACGCGUCUUCCACCUAAGGAGAAGAUUGCGGGUUCGAGUCCCGUACGGAACG the value was not above 0.5; for GUUCCGUUGGCGUAAUCGUAACGCGUCUCUCUCCUGAGGAGAAGACUGCGGGUUCGAGUCCCGUACUGAGCG, not above 0.5.
As for GUUCCGUUGGCGUAAUCGUAACGCGUCUCCUUCCUAAGGAGCAGACUGAGGGUUCGAGUCCCGUACGGAACG, the yeast fitness stood at 0.534.
The result for GUUCCGUUGGCGUAAUCGUAACGCGUCUUCCUCCUACGGAGAAGACUGCGGGUUCGAGUCCCGUACAGAACG reads 0.575; that for GUUCCGUUGGCGUAAUCGUAACGCGUCUCCCUCUUAAGGAGAAGACUGCGGGUUCGAGUCCCGUACGAAACG, 0.536.
For GUUCCGUUGGCGUAAUCGUAACGCGUCUCCCUCCUAAGGAGAAGACUGGGGGUUCGAGUCACGUACGGAACG, the yeast fitness is not above 0.5.
For GUUCCGUUGGCGUAAUCGUAACGCGUCUCGCCCCUAAGGAGAAGACUGCGGGUUCGAGUGCCAUUUGGAACG the value was 0.544; for GUUCCGUUGGCGUAAUCGUAACGCGUCUCCGUCCUAAGGAGCAGACUGCGGGUUCGAGUCCCGUAUGGAACG, not above 0.5; for GUUCCGUUGGCGUAAUCGUAACGCGUCUUCCUCCUAAGGAGAAGACUGCGGGUUCGAGUCCCGUACGGAUCG, not above 0.5.
Regarding GUUCCGUUGGCGUAAUCGUAACGCGUCUGCCUCCUAAGAAGAAGACUGCGGGUUCGAGUCCCGUACGGAUCG, the yeast fitness was not above 0.5.
In the case of GUUCCGUUGGCGUAAUCGUAACGCGUCUCCCUCUUAAGGAGAAGACUGCGGGUUCGGGUCCCGUACGGAUCG, the yeast fitness turned out to be 0.558.
As to GUUCCGUUGGCGUAAUCGUAACGCGUCUCCCUCCUAAGGAGAAGACUGUGGGUUCGAGUCGCGUAUGGAACG, the yeast fitness is not above 0.5.
For GUUCCGUUGGCGUAAUCGUAACGCGUCUCCCUCUUAAGGAGAAGACUGCGGGUUCGAGUCUCGUACAGAACG the value was not above 0.5; for GUUCCGUUGGCGUAAUCGUAACGCGUCUCGCUCCUAAGGAGAAGACUGCGGGUUCGAGUCCCGUACGGAACG, 0.581.
The result for GUUCCGUUGGCGUAAUCGUAACGCGUCUCCGUCCUAAGGAGAAGACUGCGGGUUCGAGUCCCGUACGGAACG reads 0.634; that for GUUCCGUUGGCGUAAUCGUAACGCGUCUCACUCGUACGGAGAAGACUGCGGGCUCGAGUCCCCUACGGAACG, not above 0.5.
GUUCCGUUGGCGUAAUCGUAACGCGUCUCCCUCGUACGGAGAAGACUGCGGGUUCGAGUCCAGUACGGAACG: the yeast fitness was 0.561.
With GUUCCGUUGGCGUAAUCGUAACGCGUCUACCUCCUAAGGAGAAGAUUGCGGGUUCGAGUCCCGUACGGAACG, the yeast fitness came out at 0.867.
For GUUCCGUUGGCGUAAUCGUAACGCGUCUCCCUCCUAAGGAGAAGAAUGCGGGUUCGAGUCCCGUACGGAACG, the yeast fitness came to 0.609.
For GUUCCGUUGGCGUAAUCGUAACGCGUCUCCCUCCUAAGGAGAAGAUUGCGGGUUCGAGUCCCGUACGGAACG the value was 0.686; for GUUCCGUUGGCGUAAUCGUAACGCGUCUCCUUCCUAAGGAGCAGACUGCGGGGUCGAGUCCCGUACGGAACG, not above 0.5; for GUUCCGUUGGCGUAAUCGUAACGCGUCUCCCUUCUAAGGAGAAGACUGCGGGUUCAAGUCCCGUACGGUACG, not above 0.5.
For GUUCCGUUGGCGUAAUCGUAACGCGUCUCCCUCAUAAGGAGAAGACUGCAGGGUCGAGUUCCGUACGGAACG the value was not above 0.5.
As to GUUCCGUUGGCGUAAUCGUAACGCGUCUCCCUCAUAAGGAGAAGACUGCGGGUUCGAGCCCCGUACGGAACG, the yeast fitness was determined as 0.542.
The result for GUUCCGUUGGCGUAAUCGUAACGCGUCUUCCACCUAAGGAGAAGAUUGCGGGUUCGAGUACCGUAGGGAACG reads not above 0.5.
The result for GUUCCGUUGGCGUAAUCGUAACGCGUCUCCCUCCUAAGGAGAAGACUGUGGGUUCGAGUCCCGUACGGAACG reads 0.768; that for GUUCCGUUGGCGUAAUCGUAACGCGUCUCCCUCCUAAGGAGAAGACUGAGGGUUCGAGUCCCGUACGGAACG, 0.571; that for GUUCCGUUGGCGUAAUCGUAACGCGUCUCUCUCCUAAGGGGAAGACUGCGGGUUCGAGUCCCGUACGGAACG, 0.686.
The result for GUUCCGUUGGCGUAAUCGUAACGCGUCUCCCUGCUAAGGAGAAGACUGCGGGUUCGAGUCCCGUACGGAACG reads 0.534; that for GUUCCGUUGGCGUAAUCGUAACGCGUCUCCCUACUAAGGAGAAGACUGCGGGUUCGAGUCCCGUACGGAACG, not above 0.5.
For the variant GUUCCGUUGGCGUAAUCGUAACGCGUCUCCCUCCUAAGGAGAAGAUUGCCGGUUAGAGUCCCAUAUGGAACG, the yeast fitness is not above 0.5.
The result for GUUCCGUUGGCGUAAUCGUAACGCGUCUGCCGCCUAAAGAGAAGACUGCGGGCUCGAGUCCCGUACGGAACG reads not above 0.5; that for GUUCCGUUGGCGUAAUCGUAACGCGUCUCGCUCCUAAGGAGAAGACUGCGGGUUCGAGUGCCGUACGGAACG, 0.904; that for GUUCCGUUGGCGUAAUCGUAACGCGUCUUCCUCCUAAGGAGAAGACUGCGGGAUCGAGUCCCGUAAGGAACG, not above 0.5.
